# Screening data from PubChem.
# Shown are actives, neighbours in structure and some others; about 2.8% of the full set was active somewhere.
# NPY1 pot ag: NPY-Y1 receptor potentiators or agonists, primary screen, cell-based; activation, % at 3.6 µM; Neuropeptide Y receptor type 1 (Homo sapiens), P25929; actives 0.37% (n = 220,000); NPY-Y1 expressing cells, potentiator/agonist activation; in the data active means activation above about 33%, passing the limit was not always enough;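 further: cells stimulated with NPY at EC10 then isoproterenol at EC100; 0% = low agonist plus stimulus and 100% = saturating agonist plus stimulus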
# NPY-Y2 PAM-ag: NPY-Y2 potentiators or agonists, primary screen, cell-based; Neuropeptide Y receptor type 2 (Homo sapiens), P49146; cells expressing NPY-Y2, potentiator/agonist read-out; activation, % at 3.6 µM; actives 0.45% (n = 220,000); in the data active means activation above about 27%;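 further: cells stimulated with NPY near EC25 plus isoproterenol at EC100; 0% = vehicle plus submaximal agonist and 100% = vehicle plus saturating agonist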
# Target sequence (P49146 whole entry, looked up): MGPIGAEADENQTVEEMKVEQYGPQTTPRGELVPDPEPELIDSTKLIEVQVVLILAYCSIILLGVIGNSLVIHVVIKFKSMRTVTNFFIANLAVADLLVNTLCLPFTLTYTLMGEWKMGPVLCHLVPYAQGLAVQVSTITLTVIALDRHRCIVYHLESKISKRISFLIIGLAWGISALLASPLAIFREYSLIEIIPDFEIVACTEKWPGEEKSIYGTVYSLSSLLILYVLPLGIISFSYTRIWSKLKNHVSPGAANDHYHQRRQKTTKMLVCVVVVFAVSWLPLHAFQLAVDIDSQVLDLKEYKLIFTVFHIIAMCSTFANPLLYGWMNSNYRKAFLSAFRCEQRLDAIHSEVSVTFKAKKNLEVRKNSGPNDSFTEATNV
# Measles CPE: compounds protecting cells from measles virus cytopathic effect, primary screen, measles RdRp inhibitor project, single point, MLSMR library, absorbance | protection (pct of control), % at 4 µM | Measles virus-infected cells, CPE protection | actives 1.5% (n = 140,000) | AID 841, 2007; in the data active means protection mostly above about 24%, no sharp cut-off; inactive means mostly below about 26%
# NPY-Y1 antag: NPY-Y1 receptor antagonists, primary screen, cell-based | Neuropeptide Y receptor type 1 (Homo sapiens), P25929 | HEK293-CNG Y1 cells, membrane potential fluorescence; NPY at EC95, then isoproterenol | inhibition, % at 3.6 µM | actives 1% (n = 200,000);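 active means inhibition above the campaign mean inhibition of all tested compounds plus 3 SD, cut at about 20% in these data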;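 further: 0% = DMSO wells given NPY plus isoproterenol and 100% = isoproterenol alone without NPY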
#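 Assay system: HEK293 cells with Y1 receptor plus CNG channel | Probe or stimulus: NPY (25 nM), isoproterenol (1 µM), Ro 20-1724 (25 µM) | Timing: Compound incubation 1 h at room temperature, readout 45 min post-stimulation | Measured by: Membrane-potential fluorescent dye readout | Benchmarks: High control isoproterenol alone, low control NPY with isoproterenol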
# NPY-Y2 antag: NPY-Y2 receptor antagonists, primary screen, cell-based; NPY-Y2 expressing cells, antagonist mode; AID 793, 2007; actives 0.99% (n = 140,000); inhibition, % at 2.7 µM; Neuropeptide Y receptor type 2 (Homo sapiens), P49146; in the data active means inhibition above about 17%;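 further: 0% = vehicle with agonist challenge and 100% = reference antagonist with challenge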
# Mdm2 ligase inh: MDM2-luciferase reporter signal enhancers, primary screen, MDM2 E3 ligase inhibitor project, cell-based, luminescence, 1536-well; E3 ubiquitin-protein ligase Mdm2 (Homo sapiens), Q00987; cell-based MDM2 ubiquitination luciferase reporter, 2 h; 0 = plate control, 100 = twice control, blank-subtracted; signal enhancement, % at 5 µM; actives 0.11% (n = 210,000);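 active means signal enhancement of 30% or more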;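 further: luminescence tracks abundance of the self-degrading MDM2-luciferase fusion protein; higher signal means inhibition of MDM2 E3 ligase activity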
#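 Assay system: mammalian cells stably expressing self-ubiquitinating, self-degrading MDM2 E3–luciferase fusion. Quantity: 2000 cells in each well. Medium: DMEM culture medium. Compound dosing: single-point 5 µM. Timing: cell settling 4 h, compound treatment 2 h, both 37 °C. Technique: luciferase luminescence. Read-out basis: percent signal gain over controls, blank-subtracted. Benchmarks: plate controls and plate blanks.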
# * = called active by the depositor; · = no result given; + = active, no number.
SMILES,NPY1 pot ag,NPY-Y2 PAM-ag,Measles CPE,NPY-Y1 antag,NPY-Y2 antag,Mdm2 ligase inh
Cc1cc(N2C(=O)C3C4CC(c5ccccc5)C(C4)C3C2=O)no1 (stereo unspecified),4,-2,·,-3,·,-5
O=C(COC(=O)c1cccc(O)c1)NCc1ccc2c(c1)OCO2,-20,-13,·,·,·,0
O=C(O)c1ccccc1Nc1ccc([N+](=O)[O-])cc1,-15,-12,83*,3,6,-4
COc1ccc(C(=O)Cc2nnc(C)s2)cc1,-9,-11,7,-7,2,-6
Cc1cc(C)c(NC(=O)c2cc3c(nc4sccn43)s2)c(C)c1,4,8,28*,-6,-1,-7
Cc1cccc(-n2c(CNC(=O)c3ccc(S(=O)(=O)N4CCCC4)cc3)n[nH]c2=S)c1,3,-2,36*,-3,3,-22
OCCCNCc1cccc2ccccc12,-18,-10,7,5,4,-16
Cn1nc(C(F)(F)F)c(-c2cccc(C(F)(F)F)c2)c1NC(=O)CSCC(=O)O,-7,-17,·,·,·,-6
CC(C)Cn1cnc2c(c1=O)c1nc3ccccc3nc1n2Cc1ccc2c(c1)OCO2,0,12,58*,0,5,-24
Cc1cc2cc(CNC(=O)c3ccc(S(=O)(=O)N4CCCCC4)cc3)ccc2[nH]1,9,-17,35*,5,0,3
COc1ccc(-n2c(-c3cc(-c4ccccc4)sc3N)n[nH]c2=S)cc1,23,24,·,·,·,2
Cc1ccc(S(=O)(=O)N(CC(=O)O)Cc2ccccc2F)cc1,-12,5,9,-1,6,-12
Cc1cc(NC(=O)Cn2nc([N+](=O)[O-])c(Br)c2C)no1,9,12,·,1,·,3
O=C(c1cccnc1)N1CCN(c2ccc3ccccc3n2)CC1,-3,-1,·,3,·,13
Cc1ccc(NC(=O)CCC2CC(C)(C)OC2=O)cc1 (stereo unspecified),-6,1,·,4,·,31*
CCCCCn1c(=N)n(CC(O)COc2ccccc2OC)c2ccccc21 (stereo unspecified),-76,-28,2,25*,35*,-18
COc1ccc(C(=O)Nn2c(SCC(=O)c3ccc(Cl)cc3)nc3ccccc3c2=O)cc1,-35,-23,84*,10,11,-53
CCOC(=O)N1CCN(C(=O)c2ccc3c(=O)n(-c4ccc(F)cc4)c(=S)[nH]c3c2)CC1,-4,-10,28*,10,2,-13
O=C(NCc1ccc2c(c1)OCO2)c1cc(-c2ccccc2)on1,-36,5,16,0,8,-8
CCOC(=O)CSC1=C(C#N)C(c2ccccc2Cl)C(C(=O)OC)C(=O)N1 (stereo unspecified),2,1,4,-2,4,-23
Cc1ccc(CS(=O)(=O)c2ccc(C(=O)N3CCN(c4ccccn4)CC3)cc2[N+](=O)[O-])cc1,-9,8,·,20*,·,-10
Cc1ccc(S(=O)(=O)CCc2nnc(N)s2)cc1,4,-35,7,-4,1,-14
Cn1c(C(C)(O)C(O)c2ccccc2)nc2ccccc21 (stereo unspecified),22,17,5,-1,0,0
CCN(NC(=O)C(O)(c1ccc(F)cc1)c1ccc(F)cc1)C(=O)c1ccccc1,-20,-26,10,23*,25*,-21
CCN(CC)C(=O)CSc1nc2ccc(NC(=O)CSc3nccn3C)cc2s1,-4,8,18,-1,3,-16
Cc1cccc(-c2noc(CCCC(=O)Nc3cccnc3)n2)c1,-4,5,+,0,1,-14
CC(C)C(=O)Nc1ccc(C(=O)NNC(=S)NC(=O)c2ccco2)cc1,-7,-16,·,·,·,·
O=C(CN1CCN(S(=O)(=O)c2ccc3ccccc3c2)CC1)Nc1ccc2c(c1)CCC2,11,-1,17,3,5,-8
COc1ccccc1/C=C/C=N/n1c(-c2cc(C)[nH]n2)n[nH]c1=S,17,1,57*,2,3,-18
